Data set [1] in a line: Chemical stability of the compound in 0.01 M PBS at 10 uM after 60 mins by LC-MS/MS method. It counts as physicochemical. The following applies: buffer, 1 h. In outline: (§1)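 Prodrug from 10 mM DMSO stock spiked to 10 µM final in preheated PBS at 37 °C; aliquots taken over 60 min, quenched with cold acetonitrile containing losartan internal standard, diluted with water, and intact prodrug measured by LC-MS/MS.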

A short description of data set [2]: Solubility of the compound in 0.01 M PBS after 24 hrs by shake flask method. In kind it is physicochemical. The note with it: buffer.
Data set [3] in a line: Prodrug conversion in naive mouse plasma assessed as mebendazole formation by measuring remaining parent drug at 10 uM measured at 60 mins by LC-MS/MS method. It counts as ADME, cell-free. The note with it: 1 h. In outline:
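Prodrug spiked at 10 µM into 1 mL naive mouse plasma, incubated on orbital shaker at 37 °C; triplicate aliquots at 0 and 60 min quenched with ice-cold acetonitrile plus losartan internal standard; remaining prodrug by LC-MS/MS.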

The nature of data set [4]: Prodrug conversion in mouse jejunum homogenate assessed as mebendazole formation by measuring remaining parent drug at 10 uM measured at 60 mins by LC-MS/MS method. In kind it is ADME, tissue-based. The following applies: in vitro, 1 h. The essentials:
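Washed mouse jejunum diluted 10-fold in 0.1 M potassium phosphate buffer, probe-sonicated; homogenate spiked with 10 µM prodrug; triplicate aliquots at 0 and 60 min quenched with ice-cold acetonitrile plus losartan; prodrug remaining by LC-MS/MS peak-area ratio to internal standard.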

The nature of data set [5]: Prodrug conversion in mouse liver microsomes assessed as mebendazole formation by measuring remaining parent drug at 10 uM measured at 60 mins by LC-MS/MS method. It counts as ADME, microsome. The note with it: 1 h. The essentials:
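Mouse liver microsomes (0.5 mg/mL) with 10 µM prodrug in 100 mM potassium phosphate, pH 7.4, reaction started by adding microsomes; triplicate samples at 0 and 60 min quenched with ice-cold acetonitrile containing losartan; prodrug disappearance by LC-MS/MS.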
In general terms: Microsomes from liver hold many membrane-bound enzymes, among them those of drug oxidation.

Data set [6] is described as follows: Prodrug conversion in CD1 mouse plasma assessed as mebendazole formation at 30 mg/kg mebendazole equivalent administered single dose via oral gavage measured at 60 mins by LC-MS/MS method. The note with it: in vivo, 1 h. It counts as ADME, organism-based.
The conditions of data set [7]: mouse, in vivo, po, 30 mg/kg, 0.5 h.
A short description of data set [8]: Chemical stability of the compound in 0.01 M PBS assessed as parent compound remaining at 10 uM after 60 mins by LC-MS/MS method. The following applies: read-out: Stability. It counts as physicochemical. The essentials:
as §1

Data set [9] can be described thus: Clearance in CD1 mouse at 1.5 mg/kg, iv by LC-MS/MS method. In kind it is ADME, organism-based. The following applies: in vivo. The essentials:
(§2)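 Male CD-1 mice (25–30 g) received single IV dose 1.5 mg/kg MBZ-C dissolved just before dosing in 1% DMSO, 10% Cremophor EL, 89% saline; sacrificed by CO2 at set times; plasma extracted with acetonitrile containing losartan internal standard and MBZ measured by LC-MS/MS against naive-matrix calibration (0.001-50 nmol/g).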

A short description of data set [10]: Cmax in Beagle dog at 0.3 mg/kg, iv at 5 mins by LC-MS/MS method. It counts as ADME, organism-based, Canis lupus familiaris. On the set-up: dose 0.3 mg/kg, route intravenous. The following applies: in vivo. In outline:
(§3)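 Male beagle dogs (n=2) given single IV bolus of MBZ-C at 0.3 mg/kg in co-solvent vehicle (1% DMSO, 10% Cremophor EL). Jugular vein blood (~1 mL) by direct puncture at set times into sodium heparin tubes, kept on wet ice, spun 3,000 × g 5 min 4 °C, plasma stored -80 °C; MBZ quantified by LC-MS/MS.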

Data set [11] is described as follows: Tmax in Beagle dog at […], po by LC-MS/MS method. In kind it is ADME, organism-based, Canis lupus familiaris. The note with it: in vivo.
A short description of data set [12]: AUC (0 to t) in Beagle dog at 0.3 mg/kg, iv by LC-MS/MS method. In kind it is ADME, organism-based, Canis lupus familiaris. The note with it: in vivo. In outline:
as §3

A short description of data set [13]: Half life in CD1 mouse at 1.5 mg/kg, iv by LC-MS/MS method. The note with it: in vivo. In kind it is ADME, organism-based. In outline:
as §2

Data set [14] is described as follows: Cmax in CD1 mouse brain at 30 mg/kg administered via oral gavage at 60 mins by LC-MS/MS method. It counts as ADME, organism-based. The following applies: in vivo, 1 h. Set-up: dose 30 mg/kg, route oral. In outline:
(§4)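 Male CD-1 mice dosed once by oral gavage, 30 mg/kg MBZ equivalent, formulated just before dosing in 5% ethanol, 5% polysorbate 80, 90% water; plasma and brain collected at set times after CO2 euthanasia; MBZ by LC-MS/MS; AUC0-t by log-linear trapezoidal rule; brain/plasma ratio as ratio of mean AUC0-t values.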

A short description of data set [15]: Volume of distribution in Beagle dog at 0.3 mg/kg, iv by LC-MS/MS method. In kind it is ADME, organism-based, Canis lupus familiaris. The note with it: in vivo. The essentials: as §3
Data set [16] can be described thus: Cmax in Beagle dog at […], po measured at 2 hrs by LC-MS/MS method. On the set-up: dose 2.5 mg/kg, route oral. It counts as ADME, organism-based, Canis lupus familiaris. The note with it: in vivo.
Data set [17] is described as follows: Cmax in CD1 mouse at 1.5 mg/kg, iv at 5 mins by LC-MS/MS method. On the set-up: dose 1.5 mg/kg, route intravenous. In kind it is ADME, organism-based. The note with it: in vivo. The essentials: as §2
Data set [18] can be described thus: Oral bioavailability in CD1 mouse plasma at 30 mg/kg administered via gavage by LC-MS/MS method. It counts as ADME, organism-based.
A short description of data set [19]: Oral bioavailability in human at 1.18 ug. In kind it is ADME, organism-based. The following applies: in vivo.
A short description of data set [20]: Ratio of drug level in brain to plasma in CD1 mouse at 30 mg/kg administered via oral gavage by LC-MS/MS method. In kind it is ADME, organism-based. The note with it: brain and plasma, read-out: BPR. The essentials:
as §4

A short description of data set [21]: Tmax in CD1 mouse plasma at 30 mg/kg administered via oral gavage by LC-MS/MS method. It counts as ADME, organism-based. The essentials:
as §4

A short description of data set [22]: AUC (0 to t) in CD1 mouse at 1.5 mg/kg, iv by LC-MS/MS method. It counts as ADME, organism-based. The following applies: in vivo. The essentials:
as §2

Data set [23] is described as follows: Oral bioavailability in human at 1.7 ug. It counts as ADME, organism-based. The note with it: in vivo.
The nature of data set [24]: Half life in Beagle dog at 0.3 mg/kg, iv by LC-MS/MS method. In kind it is ADME, organism-based, Canis lupus familiaris. The following applies: in vivo. In outline:
as §3

Data set [25] can be described thus: Tmax in CD1 mouse brain at 30 mg/kg administered via oral gavage by LC-MS/MS method. It counts as ADME, organism-based. The essentials: as §4
Data set [26] can be described thus: AUC (0 to t) in CD1 mouse plasma at 30 mg/kg administered via oral gavage by LC-MS/MS method. In kind it is ADME, organism-based. In outline:
as §4

A short description of data set [27]: Volume of distribution in CD1 mouse at 1.5 mg/kg, iv by LC-MS/MS method. In kind it is ADME, organism-based. The note with it: in vivo. In outline: as §2
Data set [28] can be described thus: Cmax in CD1 mouse plasma at 30 mg/kg administered via oral gavage at 60 mins by LC-MS/MS method. It counts as ADME, organism-based. On the set-up: dose 30 mg/kg, route oral. The essentials:
as §4

The nature of data set [29]: AUC (0 to t) in CD1 mouse brain at 30 mg/kg administered via oral gavage by LC-MS/MS method. It counts as ADME, organism-based. The following applies: in vivo. In outline:
as §4

Data set [30] is described as follows: Plasma concentration in CD1 mouse at 30 mg/kg administered single dose via oral gavage measured at 60 mins by LC-MS/MS method. It counts as ADME, organism-based.
The nature of data set [31]: Oral bioavailability in Beagle dog at […] by LC-MS/MS method. The following applies: in vivo. In kind it is ADME, organism-based, Canis lupus familiaris.
Data set [32] can be described thus: Tmax in Beagle dog at 0.3 mg/kg, iv by LC-MS/MS method. In kind it is ADME, organism-based, Canis lupus familiaris. The note with it: in vivo. In outline: as §3
Data set [33] can be described thus: Tmax in CD1 mouse at 1.5 mg/kg, iv by LC-MS/MS method. It counts as ADME, organism-based. The note with it: in vivo. In outline:
as §2

A short description of data set [34]: Clearance in Beagle dog at 0.3 mg/kg, iv by LC-MS/MS method. It counts as ADME, organism-based, Canis lupus familiaris. The note with it: in vivo. In outline: as §3
The nature of data set [35]: AUC (0 to t) in Beagle dog at […], po by LC-MS/MS method. It counts as ADME, organism-based, Canis lupus familiaris. The note with it: in vivo.

As for `COC(=O)Nc1nc2cc(C(=O)c3ccccc3)ccc2n1COP(=O)(O)O`, the Stability result in [1] is listed as “Stable”; in [3], 62%; in data set [4], 35%; in data set [5], 100%. Besides, in data set [2], the solubility entry is “Soluble”. In addition, the Drug metabolism in data set [6] amounted to 8.53 nmol/mL.
For the compound `COC(=O)Nc1nc2cc(C(=O)c3ccccc3)ccc2n1COC(=O)CNC(=O)[C@H](CC(C)C)NC(C)=O`, the Stability entry was “Stable” in [1], 0% in data set [3], 18% in data set [4] and 29% in data set [5]. Moreover, in [2], the solubility entry is “Soluble”. Also, in data set [6], the Drug metabolism turned out to be 8.72 nmol/mL.
Turning to `COC(=O)Nc1nc2cc(C(=O)c3ccccc3)ccc2n1COC(=O)OC[C@H]1OC(O)[C@H](O)[C@@H](O)[C@@H]1O` (some centres not stated), the Stability result in data set [1] is given as “Stable”; in data set [3] it was 18%; in data set [4], 4%; in [5], 27%. The solubility result in data set [2] is on record as “Soluble”.
For `COC(=O)Nc1nc2cc(C(=O)c3ccccc3)ccc2n1COC(=O)OC(C)C`, the Stability entry in data set [1] is recorded as “Stable”. For the same compound, the solubility result in data set [2] is “Soluble”.
Turning to `COC(=O)Nc1nc2cc(C(=O)c3ccccc3)ccc2n1COP(=O)(O)OCOC(=O)OC(C)C`, the Stability entry in data set [1] is listed as “Stable”; in [3], 73%; in data set [4], 1%; in data set [5] it was 14%. Further, the Cmax in data set [7] came out at 12.2 µM. Further, in data set [6], the Drug metabolism is 10.35 nmol/mL.
As for `COC(=O)Nc1nc2cc(C(=O)c3ccccc3)ccc2n1COC(=O)CC[C@H](N)C(=O)O`, the remaining at 1 h, 10 µM in [8] is 0%. The solubility result in [2] is given as “Soluble”.
For `COC(=O)Nc1nc2cc(C(=O)c3ccccc3)ccc2n1COC(=O)CCC(=O)O`, the Stability entry in [1] is recorded as “Stable”; in data set [3] it was 78%; in data set [4], 30%; in [5], 24%. Moreover, the solubility result in [2] is reported as “Soluble”.
With `COC(=O)Nc1nc2ccc(C(=O)c3ccccc3)cc2[nH]1` [MEBENDAZOLE], the values for the clearance in data set [9] and in [34] were 27.4 mL/min/kg and 22.2 mL/min/kg, respectively. Moreover, the Cmax was 2.2 µM in data set [10], 5.1 nmol/g in [14], 5.3 µM in data set [17] and 5.1 µM in data set [28]. For the same compound, the time of peak concentration (Tmax) (as a rule, the time from dosing to the highest level) in [11] was 120 min; in [21], 60 min; in data set [25] it was 60 min; in data set [32], 4.98 min; in data set [33], 4.98 min. Also, the AUC(0-t) (in general, the area under the concentration-time curve up to a stated or last time point) in data set [12] stood at 0.9 µM·h; in [22], 2.7 µM·h; in data set [26] it was 12.9 µM·h; in data set [35], 0.8 µM·h. Further, the half-life (usually how long it takes for the measured level to halve) was 43.8 min in data set [13] and 43.2 min in data set [24]. Further, the Vd (usually the apparent volume that relates the amount in the body to the concentration in plasma or blood) in [15] came out at 1.3 L/kg; in data set [27], 1.4 L/kg. The same compound registered a Cmax at 2 h in [16] of 0.2 µM. Besides, the bioavailability (in general, dose-corrected exposure relative to a reference, in per cent) was found to be 24% in data set [18], 22% in data set [19], 17% in data set [23] and 11% in data set [31]. The Kp in [20] turned out to be 1. Also, the Stability in [3], in data set [4] and in data set [5] was 100% in each case. The compound further gave an AUCt in data set [29] of 13.1 nmol·h/g. Further, the concentration at 1 h in [30] was 2.86 µM.
